This is an account of results in ChEMBL document CHEMBL4308909, “Synthesis, Antioxidant Activity and Cytotoxicity of N-Functionalized Organotellurides” (Bioorg Med Chem, 2019).

The nature of data set [1]: Antioxidant activity assessed as ferric ion reducing activity by measuring trolox equivalents after 40 mins by FRAP assay. In kind it is functional. The method in brief: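 Samples at several concentrations incubated with reagent at 37 °C for 40 min in the dark, absorbance read at 593 nm. Expressed as trolox equivalent antioxidant capacity. Quercetin reference.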
The nature of data set [2]: Antioxidant activity of the compound assessed as DPPH radical scavenging activity after 30 mins by spectrophotometric method. In kind it is functional. Summed up: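 Methanolic DPPH (130 μmol L⁻¹ before mixing, 1:1 with sample) mixed with methanolic samples at several concentrations, 30 min at room temperature in the dark, absorbance at 517 nm. Percent scavenging calculated against a methanol-plus-DPPH control. IC50 from linear regression, triplicate. Quercetin reference.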
Background: Loss of DPPH colour is used to gauge radical scavenging.

For data set [3], the system named is L929. The experiment in a line: Cytotoxicity against mouse L929 cells assessed as reduction in cell viability at 3.9 to 15.6 ug/ml after 24 hrs by neutral red staining-based spectrophotometric analysis. The following applies: l929, 24 h. Summed up:
(§1)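 L929 fibroblasts grown in DMEM with 2 mM L-glutamine, 10% FBS, penicillin/streptomycin, 37 °C, 5% CO₂. Cells seeded at 2.5 × 10⁵ cells ml⁻¹ and treated after 24 h with 1.95–15.625 μg mL⁻¹ for 24 h (DMSO ≤1.5% final). Neutral red (40 μg mL⁻¹) for 3 h, fixed, dye extracted with ethanol/acetic acid, read at 540 nm. Compared with negative control by Tukey's test.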

The nature of data set [4]: Antioxidant activity assessed as ABTS radical scavenging activity after 16 hrs by spectrophotometric analysis. Type of data set: functional. Summed up: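 ABTS radical cation generated from ABTS (7 mmol L⁻¹) plus potassium persulfate (140 mmol L⁻¹), 16 h at room temperature in the dark, diluted in ethanol to absorbance 0.70 at 734 nm. Sample added at several concentrations, read at 734 nm after 6 min. Trolox calibration curve (20–600 μmol L⁻¹) in ethanol, results in mmol TE g⁻¹. Quercetin reference.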

Data set [5] has as its system L929. Briefly: Cytotoxicity against mouse L929 cells assessed as reduction in cell viability at 1.9 ug/ml after 24 hrs by neutral red staining-based spectrophotometric analysis. The following applies: l929, 24 h. Summed up:
as §1

Data set [6] relates to L929. Briefly: Cytotoxicity against mouse L929 cells assessed as reduction in cell viability at 1.9 to 15.6 ug/ml after 24 hrs by neutral red staining-based spectrophotometric analysis. The following applies: l929, 24 h. Summed up:
as §1

Molecules are shown by their SMILES. Values after ≈ are worked out from the molar mass of the structure shown. Active and inactive are the calls of the source. The calls are words filed in the database; no cut-off is given here.

What is called IC50 is the concentration needed to halve the response being measured. As for `CCCC[Te]c1ccc(C(C)NCc2ccccc2)cc1` (centres undefined), the outcome in data set [1] and in data set [4] was inactive. Moreover, the IC50 in data set [2] is 11.41 µg/mL. In data set [3], the Activity result is on record as “Non-Toxic”.

In the case of `CCCC[Se]c1ccc(C(C)N)cc1` (centres undefined), the IC50 in data set [2] was greater than 100 µg/mL.

Consider `CCCC[Se]c1ccc(C(C)NCC(C)C)cc1` (centres undefined), for which the IC50 in data set [2] is greater than 100 µg/mL.

In the case of `C=CCNC(C)c1ccc([Te]CCCC)cc1` (centres undefined), the IC50 in data set [2] was greater than 100 µg/mL.

For the molecule `CCCC[Se]c1cccc(C(C)N)c1` (centres undefined), in data set [2], the IC50 was greater than 100 µg/mL.

With `CCCC[Te]c1cccc(/C(C)=N/O)c1`, the result in data set [1] and in data set [4] was Active. Moreover, in data set [2], the IC50 stood at 5.12 µg/mL. For the same molecule, the Activity result is “Non-Toxic” in data set [5] and “Toxic” in data set [3].

`CCCC[Te]c1ccc(/C(C)=N/N)cc1`: the IC50 in data set [2] turned out to be 5.08 µg/mL. For the same molecule, the Activity entry in data set [6] is recorded as “Non-Toxic”.

`CCCC[Te]c1ccc(C(C)N)cc1` (centres undefined): the outcome in data set [1] and in data set [4] was Active. In addition, in data set [2], the IC50 was 12.07 µg/mL. Moreover, the results for the Activity result in data set [5] and in data set [3] were “Non-Toxic” and “Toxic”, respectively.

Take `C/C(=N\O)c1ccc([Te]CCCO)cc1`: the outcome in data set [1] was inactive. For the same molecule, the IC50 in data set [2] amounted to 13.06 µg/mL. Further, in data set [6], the Activity result is on record as “Non-Toxic”.

Take `CCCC[Te]c1cccc(C(C)N)c1` (centres undefined): the outcome in data set [1] and in data set [4] was Active. In addition, in data set [2], the IC50 was 19.22 µg/mL. For the same molecule, the results for the Activity result in data set [5] and in data set [3] were “Non-Toxic” and “Toxic”, respectively.

Regarding `CCCC[Te]c1ccc(/C(C)=N/O)cc1`, the outcome in data set [1] and in data set [4] was Active. For the same molecule, the IC50 in data set [2] was determined as 7.79 µg/mL. Besides, the Activity entry in data set [5] is given as “Non-Toxic”; in data set [3], “Toxic”.

Consider `O=c1c(O)c(-c2ccc(O)c(O)c2)oc2cc(O)cc(O)c12` [QUERCETIN], for which the outcome in data set [1] and in data set [4] was Active. In data set [2], the IC50 is 2.54 µg/mL (≈ 8.4 µM).

In the case of `CCCCNC(C)c1ccc([Te]CCCC)cc1` (centres undefined), the outcome in data set [1] and in data set [4] was inactive. Moreover, the IC50 in data set [2] came to 8.63 µg/mL. In addition, the Activity result in data set [3] is recorded as “Non-Toxic”.

As for `CCCC[Te]c1ccc(C(C)NCC(C)C)cc1` (centres undefined), the outcome in data set [1] and in data set [4] was inactive. For the same molecule, the IC50 in data set [2] was 12.49 µg/mL. Moreover, in data set [3], the Activity result was “Non-Toxic”.
